# Screening data from PubChem.
# Rows were chosen to be rich in hits. Some 2.5% of all compounds tested hit in one or more screens of this group.
# SIAE inh: human SIAE inhibitors, primary screen, biochemical, fluorescence polarization, FP-Rh probe, 1536-well HTS; Sialate O-acetylesterase (Homo sapiens), Q9HAT2; SIAE FP-Rh probe binding; inhibition, % at 9.66 µM; 370,000 compounds, 0.69% hits; AID 1053197, 2014;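 active = inhibition above a cutoff: mean of compounds within the control limits plus 3 SD of those, cut at about 17% in these data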;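 note: 0% = plate median of compound wells and 100% = probe without SIAE protein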
# Target sequence (Q9HAT2 whole entry, looked up): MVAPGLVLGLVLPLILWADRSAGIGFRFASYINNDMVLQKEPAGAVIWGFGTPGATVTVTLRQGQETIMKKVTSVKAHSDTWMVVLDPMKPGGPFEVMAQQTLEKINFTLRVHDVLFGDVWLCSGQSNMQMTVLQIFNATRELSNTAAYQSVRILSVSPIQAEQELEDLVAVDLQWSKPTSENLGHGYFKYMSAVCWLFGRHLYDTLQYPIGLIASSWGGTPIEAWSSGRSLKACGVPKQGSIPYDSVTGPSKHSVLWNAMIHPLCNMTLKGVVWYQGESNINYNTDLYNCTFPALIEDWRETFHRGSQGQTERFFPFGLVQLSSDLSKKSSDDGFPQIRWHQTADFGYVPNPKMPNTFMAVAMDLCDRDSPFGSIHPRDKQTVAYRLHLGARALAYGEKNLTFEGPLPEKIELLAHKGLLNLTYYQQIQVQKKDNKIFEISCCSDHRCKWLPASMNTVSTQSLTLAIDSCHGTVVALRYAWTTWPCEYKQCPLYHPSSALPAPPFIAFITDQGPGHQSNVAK
# PRMT1 inh: PRMT1 methyltransferase inhibitors, primary screen, biochemical, fluorescence polarization; AID 652257, 2013; inhibition, % at 2.79 µM; Protein arginine N-methyltransferase 1 (Homo sapiens), Q99873; recombinant PRMT1, activity-based probe fluorescence polarization; 370,000 compounds, 1.3% hits;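 active = inhibition above about 21% made by adding two undisclosed values, limit read from the data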
# mABHD4 FP: ABHD4 inhibitors, primary screen, biochemical, fluorescence polarization, mouse. 370,000 compounds, 0.54% hits. AID 720543, 2013. purified mABHD4, FP-Rh probe fluorescence polarization. inhibition, % at 8.92 µM. (Lyso)-N-acylphosphatidylethanolamine lipase (Mus musculus), Q8VD66;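 active = inhibition exceeding the mean over every tested compound plus 3 SD, cut at about 30% in these data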;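 note: 0% = plate median of compound wells and 100% = S159A mutant with DMSO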
#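 Doses – 8.92 µM, single dose · Material – wild-type mouse ABHD4 protein · Replication – single well per compound (singlicate) · Measure – percent inhibition of probe binding, normalized to plate controls · Schedule – 45 min compound pre-incubation plus 60 min probe step, 25 °C · Detection – fluorescence polarization with parallel and perpendicular emission, 525/598 nm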
# HTRA1 inh: HTRA1 serine protease inhibitors, primary screen, biochemical, fluorescence polarization, HTS | Q92743 | AID 504803, 2011 | recombinant HTRA1, FP-rhodamine activity-based probe | 340,000 compounds, 0.5% hits | inhibition, % at 5.96 µM; in the data active = inhibition above about 36%;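 note: 0% = enzyme with DMSO and 100% = wells lacking enzyme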
# TCR CD3 inh: inhibitors of human TCR-CD3 interaction, primary screen, biochemical, fluorescence, TAMRA-labeled TCR probe. T-cell receptor (TCR). inhibition, % at 9.4 µM. 360,000 compounds, 0.37% hits; in the data active = inhibition above about 19%;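 note: recombinant mutant TCR 2C K166C tagged with TAMRA read by polarization; 0% = receptor in buffer alone and 100% = receptor with positive control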
# An asterisk follows results filed as active; · = no result given.
SMILES,SIAE inh,PRMT1 inh,mABHD4 FP,HTRA1 inh,TCR CD3 inh
Cc1c(Cl)cccc1NC(=O)C1NC(=O)CC1c1ccccc1 (stereo not given),-3.5,2.2,0.0,0.4,7.8
CC(C)(C)OC(=O)N1CCc2onc(-c3ccccc3[N+](=O)[O-])c2C1=O,12.2,-2.8,4.6,·,2.2
O=C1C=C(c2cc(F)ccc2F)C[C@@H](c2ccc(F)cc2)C1,3.3,-1.4,-4.7,-8.0,4.6
CCC(=O)Nc1ccc(Nc2ccccc2)cc1,6.0,-0.9,-3.4,21.1,5.8
O=C(/C=C/c1ccccc1Cl)c1ccc(O)cc1,-8.8,2.7,-22.7,-13.2,0.1
O=S(=O)(c1ccc(N=C2NN=C(c3cc(F)ccc3F)CS2)cc1)N1CCOCC1,-22.6,54.8*,-35.7,·,5.5
Cc1nnc(SCC(=O)Nc2sccc2C#N)s1,0.0,8.6,7.0,1.1,6.0
O=C1CSC(=S)N1N=C1CCCCCC1,-2.7,23.0*,6.4,1.8,7.7
COc1ccc(OCC(=O)Sc2ccc(C)cc2)cc1,-2.2,33.4*,-6.3,3.2,3.2
C=CC1=C2C=C(C3CC3)N(CCCN(CC)CC)C=C2C(=O)C(C)(OC(=O)c2ccco2)C1=O (stereo not given),16.6,2.1,5.1,0.7,4.7
COc1cc(NC(=O)c2cc(-c3ccccc3Cl)on2)cc(OC)c1OC,-2.9,-3.0,-14.2,-18.3,-6.6
CC(C)N(CCO)C(=O)CCc1nnc(Cc2cccc(C(F)(F)F)c2)o1,-2.3,-2.8,-1.2,4.4,2.1
Oc1ccc2ccccc2c1C=Nc1ccccc1Br,0.9,8.9,-1.4,2.2,-3.4
CC(=O)Nn1c(-c2ccccc2)cc2ccccc21,-4.2,0.9,4.2,0.6,-2.8
CN(C)CCCn1c(SCC(=O)N2CC(=O)Nc3ccccc32)nc2ccccc2c1=O,-3.7,21.2*,-0.9,2.7,-5.5
c1ccc(Cn2ccc3ccc(-c4ccc5ccn(Cc6cccc(Oc7ccccc7)c6)c5c4)cc32)cc1,-0.9,0.8,11.4,·,·
Cc1ccccc1Cn1cc(CN2[C@@H](CC(C)C)COc3cc(Br)ccc3S2(=O)=O)nn1,-3.3,-2.8,-1.7,·,·
Cc1ccc(C)c(C(=O)COc2ccc(C)nc2[N+](=O)[O-])c1,5.3,21.5*,11.1,2.9,4.9
N=c1scc(-c2ccccc2)n1/N=C/c1ccco1,2.4,33.9*,11.8,10.8,-1.9
Cc1cc(C)nc(SC(C(=O)O)c2ccccc2)n1 (stereo not given),-3.6,1.7,-7.4,4.2,-3.4
CCn1c(SCC(=O)Nc2sc3c(c2C(N)=O)CCC(C)C3)nnc1-c1ccco1 (stereo not given),-10.4,22.5*,4.6,-10.0,5.0
CC(=O)NC1CCCCN(Cc2cccc(F)c2)C1=O (stereo not given),2.8,-2.8,4.9,·,·
COc1ccc(CCNc2ccc(C(CC(N)=O)NC(=O)c3cc(OC)ccc3OC)cc2[N+](=O)[O-])cc1 (stereo not given),-2.8,-2.1,4.0,-17.9,1.7
CC(C)(C)c1ccc(-c2nnc(SCC(=O)c3ccc([N+](=O)[O-])cc3)n2-c2ccc(Cl)cc2)cc1,0.8,3.0,11.7,·,·
COc1cccc2c1cc1c(=O)n(CC(=O)N3CCC(C)CC3)nc(C)n12,-6.0,-2.0,-3.0,7.3,-4.8
SMILES,SIAE inh,PRMT1 inh,mABHD4 FP,HTRA1 inh,TCR CD3 inh
COc1ccc(-c2cc(-c3ccccc3O)[nH]n2)cc1,-20.3,1.0,-21.5,-44.4,9.0
CNC(=O)c1c(C)[nH]c(=S)c(C#N)c1-c1ccco1,11.1,34.1*,8.4,9.2,-1.8
CCCCCNC(=O)C(c1ccc(C(F)(F)F)cc1)n1c(=O)c(-c2ccco2)nc2ccccc21 (stereo not given),-5.1,24.7*,-24.8,·,-3.9
O=C1c2cccnc2-c2ncccc21,0.5,1.7,0.2,1.0,3.2
C[C@H]1CCC/C=C/[C@@H]2C[C@H](O)C[C@H]2[C@H](O)[C@H](S(=O)c2ccc(O)cc2)CC(=O)O1 (stereo not given in full),6.7,73.0*,-13.7,-1.4,-7.8
O=C1C=CC2(C=C1)O[C@H](Cc1ccccc1)[C@@H](Cc1ccccc1)O2,2.3,51.1*,-13.8,-27.9,2.3
CCCCNC(=S)N/N=C/c1cccc(OCC)c1O,1.8,0.1,5.4,16.8,5.6
COc1cccc(C(=O)CC(C#N)c2ccc(F)cc2)c1 (stereo not given),·,·,·,3.1,·
C=CCN=Cc1sc2ccc(OCC)cc2c1O,-3.1,23.7*,1.0,·,5.1
COc1ccc(C)cc1NC(=O)CCNC(=O)Cn1ccc2ccccc2c1=O,1.6,-3.0,-2.1,3.3,-5.2
O=C1/C(=C\c2ccco2)CCC/C1=C\c1ccco1,0.7,21.7*,-5.4,19.3,1.2
O=c1oc2ccc(NS(=O)(=O)c3cccc4cccnc34)cc2s1,13.6,77.1*,-38.6,21.5,-6.0
Cn1c(SCC(=O)N/N=C/C=C/c2ccco2)nc2ccccc21,10.6,24.3*,6.3,6.1,16.8
Cc1ccc(OCC(=O)c2cc(C)c(C)cc2C)c([N+](=O)[O-])n1,-1.0,24.0*,0.1,0.7,-4.6
O=C(CCN1CCCCC1)Nn1c(=S)[nH]c2ccccc2c1=O,4.2,24.2*,1.2,-6.0,-3.1
Nc1nonc1-n1nnc(C(=O)N/N=C/c2cccnc2)c1CSC1=NCCS1,-0.6,47.4*,6.2,-1.2,2.1
NC1=NS(=O)(=O)Nc2ccccc21,-1.2,-3.1,-1.9,·,·
COc1ccc(S(=O)(=O)N(C)C[C@H]2Oc3ccc(NC(=O)Nc4ccc5c(c4)OCO5)cc3CC(=O)N([C@@H](C)CO)C[C@@H]2C)cc1,17.7*,0.7,-1.1,-5.5,-4.9
O=C1C(=O)c2cccnc2-c2ncccc21,-4.2,21.6*,1.5,·,4.5
CC(OC(=O)c1ccc(NC(=O)CC#N)cc1)C(=O)Nc1ccc(Oc2ccccc2)cc1 (stereo not given),-91.5,-3.6,-38.1,-77.7,35.3*
Cc1ccccc1C1CC(=O)Oc2cc(O)ccc21 (stereo not given),·,·,·,52.8*,·
CCOC(=O)c1nc(C)nc(Sc2n[nH]c(-c3ccccc3)n2)c1C,-0.1,-0.7,1.6,6.0,-5.8
Clc1ccc(C[n+]2csc3ccccc32)cc1,-2.3,63.0*,6.0,4.0,-0.6
CCOC(=O)C(NC(=O)CCl)(Nc1sc(C)c(CC)c1C#N)C(F)(F)F (stereo not given),10.5,21.8*,-1.4,-17.5,2.3
Cc1ccccc1OCC(=O)NN1C(=O)C2C3C=CC(O3)C2C1=O (stereo not given),-1.1,15.2,-1.3,1.8,4.7
O=C(COC(=O)/C=C/c1ccco1)Nc1ccccc1,0.6,0.4,0.6,-5.1,6.6
